What was measured:
Mus musculus [1] = assay: Toxicity in mouse assessed as increase in haematocrit at 5 ug/kg, ip qd for 4 days after 72 hrs of last postdose; type: organism-based; conditions: in vivo, 0.005 mg/kg
Procedure, shortened: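 Mice (n = 5/group) received a daily intraperitoneal injection at 5 µg/kg body weight for 4 days, with isopropanol as vehicle. Blood was drawn before dosing and at 24, 48, 72 and 96 h, and haematocrit was recorded from these samples.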

HCT-116 = assay: Cytotoxicity against human HCT116 assessed as decrease in cell count after 120 hrs; type: functional, cell-based; conditions: HCT-116, 120 h
Mus musculus [2] = assay: Toxicity in mouse assessed as mortality at 5 ug/kg, ip qd for 4 days; type: organism-based; conditions: in vivo, 0.005 mg/kg, 96 h
Procedure, shortened: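 Mice, groups of 5, given daily intraperitoneal injection at 5 µg/kg body weight for 4 days, isopropanol vehicle group alongside. Blood collected before dosing and at 24, 48, 72 and 96 h for plasma calcium (arsenazo III absorbance). Health condition recorded daily; deaths noted. Experiment repeated two times.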

[3] = Cytotoxicity against human HN12 assessed as decrease in cell count after 120 hrs; type: functional; conditions: HN12, 120 h
Mus musculus [4] = assay: Toxicity in mouse assessed as increase in plasma calcium level at 5 ug/kg, ip qd for 4 days measured after 24 to 96 hrs postdose; type: organism-based; conditions: in vivo, 0.005 mg/kg
Procedure, shortened: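 Mice (n = 5/group) were dosed ip daily at 5 µg/kg body weight for 4 days, with isopropanol as vehicle. Plasma calcium was read by arsenazo III metallochromic absorbance before injection (0 h, basal) and at 24, 48, 72 and 96 h. Data are means ± SD of five animals, and the experiment was run twice.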

[5] = AUC (0 to 24 hrs) in mouse at 5 ug/kg; type: ADME, organism-based; design: dose 5 ug/kg, time < 24 hr; conditions: plasma, 0.005 mg/kg
[6] = Cmax in mouse at 5 ug/kg; type: ADME, organism-based; design: dose 5 ug/kg; conditions: in vivo, 0.005 mg/kg

Row | Compound | Activity (Mus musculus [1]) | IC50 (HCT-116) | Activity (Mus musculus [2]) | IC50 [3] | Activity (Mus musculus [4]) | AUC(0-t) at 24 h [5] | Cmax [6]
1 | C=C1/C(=C\C=C2/CCC[C@]3(C)[C@@H]([C@H](C)/C=C\[C@H](C)C(O)(CC)CC)CC[C@@H]23)C[C@@H](O)C[C@@H]1O | Toxic | 0.76 nM | Toxic | 5.05 nM | Toxic | – | –
2 | C=C1/C(=C\C=C2/CCC[C@]3(C)[C@@H]([C@H](C)CCCC(C)(C)O)CC[C@@H]23)C[C@@H](O)C[C@@H]1O [CALCITRIOL] | Toxic | – | Toxic | – | Toxic | > 40 ng·h/mL | > 10 ng/mL

Reference: ChEMBL document CHEMBL2146387, “Synthesis and biological evaluation of a new vitamin D2 analogue” (Bioorg Med Chem Lett, 2012)
